In ChEMBL document CHEMBL1649258, “Combined inactivation of lon and ycgE decreases multidrug susceptibility by reducing the amount of OmpF porin in Escherichia coli” (2009):
In brackets after ≈: the same amount, converted by molar mass.

Columns and labels:
Type in all cases: functional
Escherichia coli [1] = test: Antibacterial activity against wild-type Escherichia coli AG100 harboring IS186 insertion in lon3 gene, Tn5 insertion in ycgE gene and plasmid pMPM carrying ompF gene at 26 degC by Etest method
Escherichia coli [2] = test: Antibacterial activity against wild-type Escherichia coli AG100 at 37 degC by Etest method
Escherichia coli [3] = test: Antibacterial activity against wild-type Escherichia coli AG100 harboring Tn5 insertion in ycgE gene at 37 degC by Etest method
Escherichia coli [4] = test: Antibacterial activity against wild-type Escherichia coli AG100 harboring IS186 insertion in lon3 gene and Tn5 insertion in ycgE gene at 26 degC by Etest method
Escherichia coli [5] = test: Antibacterial activity against wild-type Escherichia coli AG100 harboring IS186 insertion in lon3 gene at 26 degC by Etest method
Escherichia coli [6] = test: Antibacterial activity against ompF-deficient Escherichia coli AG100 harboring IS186 insertion in lon3 gene and Tn5 insertion in ycgE gene at 37 degC by Etest method
Escherichia coli [7] = test: Antibacterial activity against wild-type Escherichia coli AG100 at 26 degC by Etest method
Escherichia coli [8] = test: Antibacterial activity against wild-type Escherichia coli AG100 harboring IS186 insertion in lon3 gene, Tn5 insertion in ycgE gene and plasmid pMPM at 26 degC by Etest method
Escherichia coli [9] = test: Antibacterial activity against wild-type Escherichia coli AG100 harboring IS186 insertion in lon3 gene at 37 degC by Etest method
Escherichia coli [10] = test: Antibacterial activity against ompF-deficient Escherichia coli AG100 at 37 degC by Etest method
Escherichia coli [11] = test: Antibacterial activity against wild-type Escherichia coli AG100 harboring marR mutant gene at 26 degC by Etest method
Escherichia coli [12] = test: Antibacterial activity against wild-type Escherichia coli AG100 harboring marR mutant gene at 37 degC by Etest method
Escherichia coli [13] = test: Antibacterial activity against ompF-deficient Escherichia coli AG100 harboring IS186 insertion in lon3 gene and Tn5 insertion in ycgE gene at 26 degC by Etest method
Escherichia coli [14] = test: Antibacterial activity against wild-type Escherichia coli AG100 harboring IS186 insertion in lon3 gene and Tn5 insertion in ycgE gene at 37 degC by Etest method
Escherichia coli [15] = test: Antibacterial activity against ompF-deficient Escherichia coli AG100 at 26 degC by Etest method
Escherichia coli [16] = test: Antibacterial activity against wild-type Escherichia coli AG100 harboring Tn5 insertion in ycgE gene at 26 degC by Etest method
Escherichia coli [17] = test: Antibacterial activity against wild-type Escherichia coli AG100 harboring IS186 insertion in lon3 gene, Tn5 insertion in ycgE gene, plasmid pET21b carrying ompF gene and pACT7SP at 26 degC by Etest method
Procedure, shortened: (§1)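 MIC by Etest on LB agar at 26°C for the lon ycgE strain with pACT7Sp plus pET21b or pET21b-ompF; plates contained 100 μg/ml ampicillin, 50 μg/ml spectinomycin and 0.1 mM IPTG to induce OmpF; averages of at least four measurements.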

Escherichia coli [18] = test: Antibacterial activity against wild-type Escherichia coli AG100 harboring IS186 insertion in lon3 gene, Tn5 insertion in ycgE gene, plasmid pET21b and pACT7SP at 26 degC by Etest method; procedure, shortened: as §1

Compound: CC1(C)S[C@@H]2[C@H](NC(=O)[C@H](N)c3ccccc3)C(=O)N2[C@H]1C(=O)O [AMPICILLIN]
- MIC (Escherichia coli [1]): 1.5 mg/L (≈ 4.29 µM)
- MIC (Escherichia coli [2]): 1 mg/L (≈ 2.86 µM)
- MIC (Escherichia coli [3]): 1 mg/L (≈ 2.86 µM)
- MIC (Escherichia coli [4]): 1.8 mg/L (≈ 5.15 µM)
- MIC (Escherichia coli [5]): 0.83 mg/L (≈ 2.38 µM)
- MIC (Escherichia coli [6]): 2.2 mg/L (≈ 6.3 µM)
- MIC (Escherichia coli [7]): 0.75 mg/L (≈ 2.15 µM)
- MIC (Escherichia coli [8]): 2.3 mg/L (≈ 6.58 µM)
- MIC (Escherichia coli [9]): 1 mg/L (≈ 2.86 µM)
- MIC (Escherichia coli [10]): 1.83 mg/L (≈ 5.24 µM)
- MIC (Escherichia coli [11]): 4 mg/L (≈ 11.4 µM)
- MIC (Escherichia coli [12]): 3 mg/L (≈ 8.59 µM)
- MIC (Escherichia coli [13]): 2.3 mg/L (≈ 6.58 µM)
- MIC (Escherichia coli [14]): 1.7 mg/L (≈ 4.87 µM)
- MIC (Escherichia coli [15]): 1.5 mg/L (≈ 4.29 µM)
- MIC (Escherichia coli [16]): 0.75 mg/L (≈ 2.15 µM)

Compound: CO[C@@]1(NC(=O)Cc2cccs2)C(=O)N2C(C(=O)O)=C(COC(N)=O)CS[C@@H]21 [CEFOXITIN]
- MIC (Escherichia coli [1]): 1 mg/L (≈ 2.34 µM)
- MIC (Escherichia coli [2]): 1.5 mg/L (≈ 3.51 µM)
- MIC (Escherichia coli [3]): 1.7 mg/L (≈ 3.98 µM)
- MIC (Escherichia coli [4]): 4 mg/L (≈ 9.36 µM)
- MIC (Escherichia coli [5]): 0.92 mg/L (≈ 2.15 µM)
- MIC (Escherichia coli [6]): 3 mg/L (≈ 7.02 µM)
- MIC (Escherichia coli [7]): 0.75 mg/L (≈ 1.75 µM)
- MIC (Escherichia coli [8]): 6 mg/L (≈ 14 µM)
- MIC (Escherichia coli [9]): 1.7 mg/L (≈ 3.98 µM)
- MIC (Escherichia coli [10]): 3 mg/L (≈ 7.02 µM)
- MIC (Escherichia coli [11]): 7.3 mg/L (≈ 17.1 µM)
- MIC (Escherichia coli [12]): 6 mg/L (≈ 14 µM)
- MIC (Escherichia coli [13]): 4.7 mg/L (≈ 11 µM)
- MIC (Escherichia coli [14]): 4 mg/L (≈ 9.36 µM)
- MIC (Escherichia coli [15]): 3 mg/L (≈ 7.02 µM)
- MIC (Escherichia coli [16]): 0.92 mg/L (≈ 2.15 µM)

Compound: CC(=O)OCC1=C(C(=O)O)N2C(=O)[C@@H](NC(=O)Cc3cccs3)[C@H]2SC1 [CEPHALOTHIN]
- MIC (Escherichia coli [1]): 2 mg/L (≈ 5.04 µM)
- MIC (Escherichia coli [2]): 2 mg/L (≈ 5.04 µM)
- MIC (Escherichia coli [3]): 2.3 mg/L (≈ 5.8 µM)
- MIC (Escherichia coli [4]): 6 mg/L (≈ 15.1 µM)
- MIC (Escherichia coli [5]): 1.2 mg/L (≈ 3.03 µM)
- MIC (Escherichia coli [6]): 4.7 mg/L (≈ 11.9 µM)
- MIC (Escherichia coli [7]): 1 mg/L (≈ 2.52 µM)
- MIC (Escherichia coli [8]): 5.3 mg/L (≈ 13.4 µM)
- MIC (Escherichia coli [9]): 2 mg/L (≈ 5.04 µM)
- MIC (Escherichia coli [10]): 4.7 mg/L (≈ 11.9 µM)
- MIC (Escherichia coli [11]): 10.7 mg/L (≈ 27 µM)
- MIC (Escherichia coli [12]): 9.3 mg/L (≈ 23.5 µM)
- MIC (Escherichia coli [13]): 6.7 mg/L (≈ 16.9 µM)
- MIC (Escherichia coli [14]): 4.7 mg/L (≈ 11.9 µM)
- MIC (Escherichia coli [15]): 4.7 mg/L (≈ 11.9 µM)
- MIC (Escherichia coli [16]): 1.3 mg/L (≈ 3.28 µM)

Compound: O=C(N[C@H](CO)[C@H](O)c1ccc([N+](=O)[O-])cc1)C(Cl)Cl [CHLORAMPHENICOL]
- MIC (Escherichia coli [2]): 4 mg/L (≈ 12.4 µM)
- MIC (Escherichia coli [3]): 4 mg/L (≈ 12.4 µM)
- MIC (Escherichia coli [4]): 12 mg/L (≈ 37.1 µM)
- MIC (Escherichia coli [5]): 4 mg/L (≈ 12.4 µM)
- MIC (Escherichia coli [6]): 10.7 mg/L (≈ 33.1 µM)
- MIC (Escherichia coli [7]): 4 mg/L (≈ 12.4 µM)
- MIC (Escherichia coli [9]): 4 mg/L (≈ 12.4 µM)
- MIC (Escherichia coli [10]): 6.7 mg/L (≈ 20.7 µM)
- MIC (Escherichia coli [11]): 24 mg/L (≈ 74.3 µM)
- MIC (Escherichia coli [12]): 21 mg/L (≈ 65 µM)
- MIC (Escherichia coli [13]): 13.3 mg/L (≈ 41.2 µM)
- MIC (Escherichia coli [14]): 9.3 mg/L (≈ 28.8 µM)
- MIC (Escherichia coli [15]): 6 mg/L (≈ 18.6 µM)
- MIC (Escherichia coli [16]): 4 mg/L (≈ 12.4 µM)

Compound: C[C@H]1c2cccc(O)c2C(=O)C2=C(O)[C@]3(O)C(=O)C(C(N)=O)=C(O)[C@@H](N(C)C)[C@@H]3[C@@H](O)[C@@H]21.O [DOXYCYCLINE]
- MIC (Escherichia coli [2]): 1 mg/L
- MIC (Escherichia coli [3]): 1.17 mg/L
- MIC (Escherichia coli [17]): 0.75 mg/L
- MIC (Escherichia coli [4]): 2 mg/L
- MIC (Escherichia coli [5]): 0.75 mg/L
- MIC (Escherichia coli [6]): 2 mg/L
- MIC (Escherichia coli [7]): 0.5 mg/L
- MIC (Escherichia coli [9]): 1.17 mg/L
- MIC (Escherichia coli [18]): 2 mg/L
- MIC (Escherichia coli [10]): 2 mg/L
- MIC (Escherichia coli [11]): 3.7 mg/L
- MIC (Escherichia coli [12]): 3.3 mg/L
- MIC (Escherichia coli [13]): 2 mg/L
- MIC (Escherichia coli [14]): 2 mg/L
- MIC (Escherichia coli [15]): 2 mg/L
- MIC (Escherichia coli [16]): 0.83 mg/L

Compound: CCn1cc(C(=O)O)c(=O)c2ccc(C)nc21 [NALIDIXIC ACID]
- MIC (Escherichia coli [1]): 3 mg/L (≈ 12.9 µM)
- MIC (Escherichia coli [2]): 4 mg/L (≈ 17.2 µM)
- MIC (Escherichia coli [3]): 4 mg/L (≈ 17.2 µM)
- MIC (Escherichia coli [17]): 3 mg/L (≈ 12.9 µM)
- MIC (Escherichia coli [4]): 3.3 mg/L (≈ 14.2 µM)
- MIC (Escherichia coli [5]): 3.7 mg/L (≈ 15.9 µM)
- MIC (Escherichia coli [6]): 4 mg/L (≈ 17.2 µM)
- MIC (Escherichia coli [7]): 4 mg/L (≈ 17.2 µM)
- MIC (Escherichia coli [8]): 3 mg/L (≈ 12.9 µM)
- MIC (Escherichia coli [9]): 4 mg/L (≈ 17.2 µM)
- MIC (Escherichia coli [18]): 3 mg/L (≈ 12.9 µM)
- MIC (Escherichia coli [10]): 4 mg/L (≈ 17.2 µM)
- MIC (Escherichia coli [11]): 6.7 mg/L (≈ 28.8 µM)
- MIC (Escherichia coli [12]): 10.7 mg/L (≈ 46.1 µM)
- MIC (Escherichia coli [13]): 3.3 mg/L (≈ 14.2 µM)
- MIC (Escherichia coli [14]): 4 mg/L (≈ 17.2 µM)
- MIC (Escherichia coli [15]): 3.3 mg/L (≈ 14.2 µM)
- MIC (Escherichia coli [16]): 3.7 mg/L (≈ 15.9 µM)

Compound: CN(C)[C@@H]1C(O)=C(C(N)=O)C(=O)[C@@]2(O)C(O)=C3C(=O)c4c(O)cccc4[C@@](C)(O)[C@H]3C[C@@H]12 [TETRACYCLINE]
- MIC (Escherichia coli [2]): 1 mg/L (≈ 2.25 µM)
- MIC (Escherichia coli [3]): 1 mg/L (≈ 2.25 µM)
- MIC (Escherichia coli [4]): 2 mg/L (≈ 4.5 µM)
- MIC (Escherichia coli [5]): 0.5 mg/L (≈ 1.13 µM)
- MIC (Escherichia coli [6]): 2 mg/L (≈ 4.5 µM)
- MIC (Escherichia coli [7]): 0.5 mg/L (≈ 1.13 µM)
- MIC (Escherichia coli [9]): 1 mg/L (≈ 2.25 µM)
- MIC (Escherichia coli [10]): 1.83 mg/L (≈ 4.12 µM)
- MIC (Escherichia coli [11]): 6 mg/L (≈ 13.5 µM)
- MIC (Escherichia coli [12]): 4 mg/L (≈ 9 µM)
- MIC (Escherichia coli [13]): 2 mg/L (≈ 4.5 µM)
- MIC (Escherichia coli [14]): 2 mg/L (≈ 4.5 µM)
- MIC (Escherichia coli [15]): 2 mg/L (≈ 4.5 µM)
- MIC (Escherichia coli [16]): 0.5 mg/L (≈ 1.13 µM)
